Data set [1] relates to Escherichia coli. Put plainly: Bactericidal activity against Escherichia coli K88 incubated for 24 hrs followed by replating on agar plate and measured after overnight incubation. The class given is functional. The note with it: K88, 24 h, read-out: MBC>99.9. The gist of the method: (§1)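 Mid-log bacteria diluted in MHB to (0.5–1) × 10^5 CFU/mL and mixed 1:1 with peptide serially diluted in 0.2% BSA. After 24 h at 37 °C, 50 μL of each mixture was plated on agar and incubated overnight. MBC taken as the lowest concentration killing >99.9% of cells. At least three independent experiments, each with three technical replicates.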

For data set [2], the system named is Escherichia coli. Kind of data set: Antibacterial activity against Escherichia coli K88 measured after 24 hrs. The class given is functional. To be noted: K88, 24 h. A digest of the protocol:
(§2)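 Broth microdilution adapted from NCCLS. Mid-log bacteria were diluted in MHB to a final (0.5–1) × 10^5 CFU mL−1. Peptides were serially diluted in 0.2% BSA and mixed with an equal volume of cells. After 24 h at 37 °C, MIC was read at A492 as the lowest concentration inhibiting 95% of growth. At least three independent experiments, each with three technical replicates.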

Data set [3] deals with Candida albicans. Kind of data set: Antifungal activity against Candida albicans cgmcc2.2086 measured after 48 hrs in presence of NH4Cl by broth microdilution method. The class given is functional. To be noted: cgmcc2.2086, 48 h. (In general: In broth dilution the organism is exposed to a series of concentrations in liquid medium.)
Data set [4] concerns Staphylococcus aureus. Kind of data set: Bactericidal activity against Staphylococcus aureus ATCC 25923 incubated for 24 hrs followed by replating on agar plate and measured after overnight incubation. Format: functional. The note with it: ATCC 25923, 24 h, read-out: MBC>99.9. The gist of the method:
(§3)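 After the 24 h, 37 °C MHB microdilution MIC assay, 50 μL from each well was plated on agar and incubated overnight. MBC taken as lowest peptide concentration killing >99.9% of cells. At least three independent experiments, each with three technical replicates.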

Data set [5] deals with Escherichia coli. Put plainly: Antibacterial activity against Escherichia coli UB1005 measured after 24 hrs. The class given is functional. The note with it: UB1005, 24 h. A digest of the protocol: as §2
For data set [6], the system named is Candida albicans. Put plainly: Antifungal activity against Candida albicans cgmcc2.2086 measured after 48 hrs by broth microdilution method. Format: functional. To be noted: cgmcc2.2086, 48 h. The gist of the method: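 Modified CLSI M27-A2 microdilution. Yeast colonies were diluted in MOPS-buffered RPMI 1640 to a final (0.5–1) × 10^3 CFU mL−1 and mixed with an equal volume of peptide serially diluted in 0.2% BSA. After 48 h at 28 °C, MIC was read at A492 as the lowest concentration inhibiting 95% of growth. At least three independent experiments, each with three technical replicates.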

Data set [7] deals with Staphylococcus aureus. Put plainly: Bactericidal activity against methicillin-resistant Staphylococcus aureus ATCC 43300 incubated for 24 hrs followed by replating on agar plate and measured after overnight incubation. Format: functional. The note with it: ATCC 43300, 24 h, read-out: MBC>99.9. A digest of the protocol: as §3
Data set [8] has as its system Escherichia coli. Kind of data set: Antibacterial activity against Escherichia coli ATCC 25922 measured after 18 to 24 hrs in presence of NH4Cl. The class given is functional.
The subject of data set [9] is Staphylococcus aureus. Put plainly: Antibacterial activity against Staphylococcus aureus ATCC 29213 measured after 24 hrs. Format: functional. The note with it: ATCC 29213, 24 h. The gist of the method:
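Broth microdilution modified from NCCLS. Mid-log bacteria at (0.5–1) × 10^5 CFU mL−1 in MHB, mixed with peptides serially diluted in 0.2% BSA. Incubated 24 h at 37 °C, read at A492. MIC taken as lowest concentration giving 95% growth inhibition. At least three independent experiments, each with three technical replicates.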

Data set [10] deals with Escherichia coli. Put plainly: Bactericidal activity against Escherichia coli 078 incubated for 24 hrs followed by replating on agar plate and measured after overnight incubation. Format: functional. The note with it: Escherichia coli, 078, 24 h; read-out: MBC>99.9. A digest of the protocol: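 After the 24 h, 37 °C MHB microdilution (0.5–1 × 10^5 CFU mL−1 inoculum, peptides diluted in 0.2% BSA), 50 μL from each well was plated on agar and incubated overnight. MBC was taken as the lowest concentration killing >99.9% of cells. Three or more independent experiments, each with triplicate technical replicates.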

Data set [11] has as its system Salmonella typhimurium. Kind of data set: Antibacterial activity against Salmonella typhimurium C7731 measured after 24 hrs. The class given is functional, Salmonella enterica subsp. enterica serovar Typhimurium. The note with it: Salmonella enterica, C7731, 24 h. A digest of the protocol:
as §2

Data set [12] can be described thus: Conformational stability in pH 7.4 sodium phosphate buffer assessed as absorption spectra at minimum dichroic band at 35 uM by CD spectra analysis. Format: physicochemical. The note with it: pH 7.4, 35 µM. A digest of the protocol:
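CD spectra from 190 to 250 nm of peptide at 35 μM in 10 mM PBS, 30 mM SDS micelles or 50% TFE, recorded in a 1.0-mm quartz cell. Ellipticity was converted to mean residue ellipticity. Three independent scans, each averaged over more than 3 runs.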

For data set [13], the system named is Escherichia coli. Kind of data set: Antibacterial activity against Escherichia coli ATCC 25922 measured after 18 to 24 hrs in presence of MgCl2. Format: functional.
A further data set concerns Pseudomonas aeruginosa. Kind of data set: Bactericidal activity against Pseudomonas aeruginosa ATCC 27853 incubated for 24 hrs followed by replating on agar plate and measured after overnight incubation. Format: functional. To be noted: ATCC 27853, 24 h, read-out: MBC>99.9. A digest of the protocol: as §1
For data set [14], the system named is Candida albicans. Kind of data set: Antifungal activity against Candida albicans cgmcc2.2086 measured after 48 hrs in presence of FeCl by broth microdilution method. Format: functional. The note with it: cgmcc2.2086, 48 h.
Another data set concerns Candida tropicalis. Put plainly: Fungicidal activity against Candida tropicalis cgmcc2.1975 incubated for 48 hrs followed by replating on YM agar plate and measured after 48 hrs. The class given is functional. The gist of the method:
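Yeast diluted in MOPS-buffered RPMI 1640 to (0.5–1) × 10^3 CFU/mL (CLSI M27-A2, modified) and mixed 1:1 with peptide serially diluted in 0.2% BSA. After 48 h at 28 °C, 50 μL per well was plated on YM agar and incubated 48 h at 28 °C. MFC taken as the lowest concentration killing ≥99.9% of cells. Three or more independent experiments, triplicate wells.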

Data set [15] relates to Salmonella typhimurium. Put plainly: Antibacterial activity against Salmonella typhimurium ATCC 14028 measured after 24 hrs. Format: functional, Salmonella enterica subsp. enterica serovar Typhimurium. To be noted: Salmonella enterica, ATCC 14028, 24 h. The gist of the method: as §2
For data set [16], the system named is Staphylococcus aureus. Put plainly: Antibacterial activity against Staphylococcus aureus ATCC 29213 measured after 18 to 24 hrs in presence of MgCl2. The class given is functional.
The nature of data set [17]: Antibacterial activity against Salmonella pullorum ATCC 7913 measured after 24 hrs. Format: functional, Salmonella enterica subsp. enterica serovar Pullorum. The note with it: Salmonella enterica, ATCC 7913, 24 h. The gist of the method:
as §2

For data set [18], the system named is Staphylococcus aureus. Kind of data set: Antibacterial activity against Staphylococcus aureus ATCC 29213 measured after 18 to 24 hrs in presence of NH4Cl. Format: functional. A digest of the protocol:
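MIC broth microdilution (MHB, 0.2% BSA peptide diluent, A492, 95% inhibition) run in the presence of physiological salts at final concentrations of 6 μM NH4Cl or 8 μM ZnCl2. Three independent assays, each with three technical replicates.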

The nature of data set [19]: Bactericidal activity against Salmonella pullorum ATCC 7913 incubated for 24 hrs followed by replating on agar plate and measured after overnight incubation. Format: functional, Salmonella enterica subsp. enterica serovar Pullorum. To be noted: Salmonella enterica, ATCC 7913, 24 h; read-out: MBC>99.9. The gist of the method:
as §1

The nature of data set [20]: Therapeutic index, ratio of MHC10 for hemolytic activity in human RBC to MIC95 against Staphylococcus aureus ATCC 29213. Format: toxicity. To be noted: human red blood cells (erythrocytes), read-out: TI. A digest of the protocol: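 Therapeutic index = MHC divided by MIC. MHC is the lowest concentration giving >10% lysis of human RBC (1 h, 37 °C, 1-128 µM, A576). MIC is 95% growth inhibition by broth microdilution: bacteria in MHB 24 h at 37 °C; Candida in MOPS-buffered RPMI 1640 at (0.5–1) × 10^3 CFU mL−1, 48 h at 28 °C.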

For orientation: MBC means the smallest concentration meeting the test's criterion for killing. Take H-AARIILRWRFR-NH2: the MBC with Escherichia coli [1] came to 4 µM; in the data set on Staphylococcus aureus [4], 4 µM; with Staphylococcus aureus [7], 1 µM; in the data set with Escherichia coli [10], 2 µM; in the data set on Pseudomonas aeruginosa it was 4 µM; in data set [19], 4 µM. Besides, the MIC95 against Escherichia coli [2] was found to be 2 µM; with Candida albicans [3] it was 8 µM; in the data set with Escherichia coli [5], 4 µM; in the data set with Candida albicans [6] it was 8 µM; in the data set with Escherichia coli [8] it was 4 µM; in the data set with Staphylococcus aureus [9], 1 µM. The MIC95 against Salmonella typhimurium [11] came out at 4 µM; in the data set on Escherichia coli [13] it was 4 µM; in the data set on Candida albicans [14], 8 µM; in the data set with Salmonella typhimurium [15], 2 µM; in the data set on Staphylococcus aureus [16] it was 2 µM; in [17] it was 2 µM. For the same substance, the MIC95 in the data set on Staphylococcus aureus [18] was determined as 2 µM. In data set [12], the “Wavelength of minimum CD band” value was 200 nm. The “MFC<=99.9” value in the data set with Candida tropicalis came to 4 µM. The selectivity ratio in [20] came to 215.

Regarding H-AARIILRLRFR-NH2, the MBC in the data set with Escherichia coli [1] stood at 8 µM; in the data set on Staphylococcus aureus [4], 4 µM; in the data set on Staphylococcus aureus [7] it was 4 µM; with Escherichia coli [10], 8 µM; in the data set with Pseudomonas aeruginosa, 32 µM; in data set [19] it was 8 µM. Moreover, the MIC95 with Escherichia coli [2] stood at 4 µM; in the data set on Candida albicans [3] it was 8 µM; in the data set with Escherichia coli [5], 4 µM; in the data set on Candida albicans [6], 8 µM; in the data set on Escherichia coli [8] it was 4 µM; in the data set with Staphylococcus aureus [9], 2 µM. For the same substance, the MIC95 with Salmonella typhimurium [11] worked out at 4 µM; in the data set on Escherichia coli [13], 16 µM; in the data set with Candida albicans [14], 8 µM; in the data set with Salmonella typhimurium [15], 4 µM; with Staphylococcus aureus [16], 2 µM; in [17], 4 µM. Also, in the data set with Staphylococcus aureus [18], the MIC95 was determined as 2 µM. Besides, the “Wavelength of minimum CD band” value in [12] amounted to 200 nm. In addition, the “MFC<=99.9” value against Candida tropicalis stood at 4 µM. In addition, the selectivity ratio in data set [20] was 128.

For the substance H-AARIILRIRFR-NH2, the MBC in the data set on Escherichia coli [1] was 4 µM; with Staphylococcus aureus [4], 4 µM; in the data set with Staphylococcus aureus [7], 4 µM; with Escherichia coli [10] it was 4 µM; in the data set on Pseudomonas aeruginosa, 32 µM; in data set [19] it was 4 µM. In addition, the MIC95 in the data set on Escherichia coli [2] turned out to be 2 µM; with Candida albicans [3], 8 µM; in the data set with Escherichia coli [5] it was 4 µM; against Candida albicans [6], 8 µM; in the data set with Escherichia coli [8], 4 µM; with Staphylococcus aureus [9], 2 µM. The MIC95 in the data set with Salmonella typhimurium [11] amounted to 4 µM; with Escherichia coli [13], 16 µM; in the data set on Candida albicans [14], 8 µM; against Salmonella typhimurium [15], 2 µM; in the data set on Staphylococcus aureus [16], 2 µM; in [17], 2 µM. Further, the MIC95 in the data set with Staphylococcus aureus [18] worked out at 2 µM. The “Wavelength of minimum CD band” value in [12] is 200 nm. The “MFC<=99.9” value in the data set with Candida tropicalis came out at 4 µM. The selectivity ratio in data set [20] amounted to 64.

With H-AARIILRWFRR-NH2, the minimal bactericidal concentration (MBC) was determined as 4 µM in the data set with Escherichia coli [1]; 8 µM in the data set on Staphylococcus aureus [4]; 8 µM in the data set with Staphylococcus aureus [7]; 4 µM with Escherichia coli [10]; 16 µM in the data set on Pseudomonas aeruginosa; 8 µM in data set [19]. The MIC95 against Escherichia coli [2] was 2 µM; with Candida albicans [3] it was 8 µM; against Escherichia coli [5], 2 µM; against Candida albicans [6], 8 µM; in the data set with Escherichia coli [8], 2 µM; against Staphylococcus aureus [9], 4 µM. Moreover, the MIC95 against Salmonella typhimurium [11] stood at 4 µM; with Escherichia coli [13], 2 µM; with Candida albicans [14] it was 8 µM; against Salmonella typhimurium [15] it was 4 µM; with Staphylococcus aureus [16], 4 µM; in [17], 4 µM. Also, the MIC95 with Staphylococcus aureus [18] turned out to be 4 µM. Further, in data set [12], the “Wavelength of minimum CD band” value turned out to be 200 nm. The “MFC<=99.9” value with Candida tropicalis is 4 µM. In addition, in [20], the selectivity ratio was found to be 53.8.

The values are drawn from ChEMBL document CHEMBL4350958, “Rational Design of Short Peptide Variants by Using Kunitzin-RE, an Amphibian-Derived Bioactivity Peptide, for Acquired Potent Broad-Spectrum Antimicrobial and Improved Therapeutic Potential of Commensalism Coinfection of Pathogens” (J Med Chem, 2019).
